Calls of active or inactive are those of the source. The calls are words filed in the database; no cut-off is given here.
Key:
[1] = biological target: T1, ATP-dependent translocase ABCB1 (Homo sapiens, UniProt P08183); assay: Inhibition of P-gp-mediated paclitaxel-resistance in P-glycoprotein-expressing human LCC-6 cells assessed as fold decrease in paclitaxel IC50 for cytotoxic activity at 1 uM after 5 days by MTS assay relative to control; type: cell-based; settings: lcc-6, 120 h
Method in brief: (§1)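 ABCB1-transfected LCC6MDR cells (6000 per well) given serial paclitaxel, doxorubicin or vincristine with or without 1 μM modulator for 5 days at 37 °C. MTS/PMS added for 2 h, absorbance 490 nm. IC50 from dose-response curves. RF = IC50 without modulator / IC50 with modulator; mean ± SEM.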

[2] = Cytotoxicity against multidrug-resistant human LCC-6 cells after 3 days by MTS assay; type: cell-based; settings: LCC-6, 72 h
L929 = assay: Cytotoxicity against mouse L929 cells after 3 days by MTS assay; type: cell-based; settings: L929, 72 h
[3] = Cytotoxicity against wild type human LCC-6 cells after 3 days by MTS assay; type: cell-based; settings: LCC-6, 72 h
[4] = biological target: T1, ATP-dependent translocase ABCB1; assay: Inhibition of P-gp-mediated paclitaxel-resistance in P-glycoprotein-expressing human LCC-6 cells assessed as fractional inhibitory concentration index at 0.5 uM after 5 days by MTS assay in presence of 1-(3,4,5-Trimethoxybenzyl)-3,4-bis(3,4-dimethoxyphenyl)-1H-pyrrole-2,5-dione; type: cell-based; settings: lcc-6, 120 h
Method in brief: (§2)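 LCC6MDR cells (6000 per well) given two modulators at 0.5 μM each, with serial paclitaxel, doxorubicin or vincristine, for 5 days at 37 °C. IC50 by MTS absorbance at 490 nm. FIC values come from IC50 relative to each modulator alone at 1 μM, and FICI is the sum (modified Chou–Talalay). Synergy: FICI ≤0.5; additive: 0.5–4; antagonism: >4.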

[5] = biological target: T1, ATP-dependent translocase ABCB1; assay: Inhibition of P-gp-mediated paclitaxel-resistance in P-glycoprotein-expressing human LCC-6 cells assessed as fractional inhibitory concentration index at 0.5 uM after 5 days by fraction affected plot assay in presence of 1-(3,4,5-Trimethoxybenzyl)-3,4-bis(3,4-dimethoxyphenyl)-1H-pyrrole-2,5-dione; type: cell-based; settings: lcc-6, 120 h
[6] = biological target: T1, ATP-dependent translocase ABCB1; assay: Inhibition of P-gp-mediated doxorubicin-resistance in P-glycoprotein-expressing human LCC-6 cells assessed as fold decrease in doxorubicin IC50 for cytotoxic activity at 1 uM after 5 days by MTS assay; type: cell-based; settings: lcc-6, 120 h; method in brief: as §1
[7] = biological target: T1, ATP-dependent translocase ABCB1; assay: Inhibition of P-gp-mediated vincristine-resistance in P-glycoprotein-expressing human LCC-6 cells assessed as fold decrease in vincristine IC50 for cytotoxic activity at 1 uM after 5 days by MTS assay; type: cell-based; settings: lcc-6, 120 h; method in brief: as §1
[8] = biological target: T1, ATP-dependent translocase ABCB1; assay: Inhibition of P-gp-mediated doxorubicin-resistance in P-glycoprotein-expressing human LCC-6 cells assessed as fractional inhibitory concentration index at 0.5 uM after 5 days by MTS assay in presence of 1-(3,4,5-Trimethoxybenzyl)-3,4-bis(3,4-dimethoxyphenyl)-1H-pyrrole-2,5-dion; type: cell-based; settings: lcc-6, 120 h; method in brief: as §2
[9] = biological target: T1, ATP-dependent translocase ABCB1; assay: Inhibition of P-gp-mediated vincristine-resistance in P-glycoprotein-expressing human LCC-6 cells assessed as fractional inhibitory concentration index at 0.5 uM after 5 days by MTS assay in presence of 1-(3,4,5-Trimethoxybenzyl)-3,4-bis(3,4-dimethoxyphenyl)-1H-pyrrole-2,5-dione; type: cell-based; settings: lcc-6, 120 h; method in brief: as §2
LCC-6 = assay: Increase in doxorubicin concentration in wild type human LCC-6 cells at 3 uM after 150 mins by spectrofluorimetry; type: functional, cell-based
Method in brief: (§3)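 Cells (1 × 10⁶ LCC6 or LCC6MDR) incubated with 20 μM doxorubicin plus modulator for 150 min at 37 °C; 0.4% DMSO as negative control. Cells washed in cold PBS pH 7.4 and lysed in 0.75 M HCl/0.2% Triton X-100 in isopropanol. Supernatant doxorubicin fluorescence read at ex 460/em 610 nm. Duplicate, repeated twice; mean ± SEM.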

[10] = biological target: T1, ATP-dependent translocase ABCB1; assay: Inhibition of P-gp-mediated doxorubicin-resistance in P-glycoprotein-expressing human LCC-6 cells assessed as increase in intracellular doxorubicin accumulation at 3 uM after 150 mins by spectrofluorimetry relative to control; type: cell-based; settings: lcc-6, 2.5 h; method in brief: as §3
[11] = biological target: T1, ATP-dependent translocase ABCB1; assay: Inhibition of P-gp-mediated doxorubicin-resistance in P-glycoprotein-expressing human LCC-6 cells assessed as increase in intracellular doxorubicin accumulation at 0.25 to 3 uM after 150 mins by spectrofluorimetry; type: cell-based; settings: lcc-6, 2.5 h; method in brief: as §3
[12] = biological target: T1, ATP-dependent translocase ABCB1; assay: Inhibition of P-gp-mediated doxorubicin-resistance in P-glycoprotein-expressing human LCC-6 cells assessed as increase in intracellular doxorubicin accumulation at 8 to 16 uM after 150 mins by spectrofluorimetry; type: cell-based; settings: lcc-6, 2.5 h; method in brief: as §3
[13] = Noncompetitive inhibition of P-gp-mediated doxorubicin transport in multidrug-resistant human LCC-6 cells after 150 mins by dixon plot analysis; type: cell-based
Method in brief: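 LCC6MDR cells (1 × 10⁶) incubated with doxorubicin at 1.5, 4.4, 13.3 or 40 μM and modulator at 0, 0.5, 1 or 2 μM for 150 min at 37 °C. Lysis and fluorescence done as in the accumulation assay. Ki taken from a Dixon plot of reciprocal retention rate vs modulator concentration. Slope replot vs 1/[doxorubicin] used to assign mechanism. Two to four experiments.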

T1 sequence (P08183 whole entry): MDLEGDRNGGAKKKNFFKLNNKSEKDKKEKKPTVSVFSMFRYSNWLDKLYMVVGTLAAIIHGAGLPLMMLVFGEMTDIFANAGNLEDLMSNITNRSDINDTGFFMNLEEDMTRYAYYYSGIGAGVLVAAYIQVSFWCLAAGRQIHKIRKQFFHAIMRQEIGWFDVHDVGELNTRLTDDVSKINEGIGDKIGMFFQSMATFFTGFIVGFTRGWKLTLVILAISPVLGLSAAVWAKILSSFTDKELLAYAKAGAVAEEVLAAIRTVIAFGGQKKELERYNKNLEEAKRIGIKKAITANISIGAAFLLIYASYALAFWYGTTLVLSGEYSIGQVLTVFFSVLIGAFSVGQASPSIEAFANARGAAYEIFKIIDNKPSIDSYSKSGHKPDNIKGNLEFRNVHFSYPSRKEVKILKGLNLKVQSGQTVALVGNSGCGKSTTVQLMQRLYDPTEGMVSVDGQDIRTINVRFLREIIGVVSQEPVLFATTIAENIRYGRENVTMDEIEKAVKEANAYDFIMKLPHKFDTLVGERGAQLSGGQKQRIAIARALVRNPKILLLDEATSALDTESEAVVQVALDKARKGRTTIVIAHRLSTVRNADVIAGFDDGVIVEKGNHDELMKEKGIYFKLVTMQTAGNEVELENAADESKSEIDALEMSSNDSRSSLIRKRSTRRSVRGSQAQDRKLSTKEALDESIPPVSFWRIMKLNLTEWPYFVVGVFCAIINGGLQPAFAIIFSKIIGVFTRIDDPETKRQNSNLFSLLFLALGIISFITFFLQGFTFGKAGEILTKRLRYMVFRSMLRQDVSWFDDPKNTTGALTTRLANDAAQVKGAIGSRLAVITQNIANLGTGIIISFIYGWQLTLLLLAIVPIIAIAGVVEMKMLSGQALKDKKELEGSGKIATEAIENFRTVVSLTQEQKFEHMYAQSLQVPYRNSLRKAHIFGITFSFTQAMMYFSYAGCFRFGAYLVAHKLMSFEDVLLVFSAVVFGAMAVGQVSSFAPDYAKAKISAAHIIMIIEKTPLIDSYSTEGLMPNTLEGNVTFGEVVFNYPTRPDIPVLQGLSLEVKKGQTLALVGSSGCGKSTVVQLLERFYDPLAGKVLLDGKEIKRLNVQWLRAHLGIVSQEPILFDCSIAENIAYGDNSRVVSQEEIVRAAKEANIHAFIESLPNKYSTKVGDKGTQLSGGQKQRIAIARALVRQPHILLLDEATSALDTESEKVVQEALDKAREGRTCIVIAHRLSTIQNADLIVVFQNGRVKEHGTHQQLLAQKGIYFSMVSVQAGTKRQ

SMILES: COc1ccc(C2=C(c3ccc(OC)c(OC)c3)C(=O)N(CCc3ccccc3)C2=O)cc1OC
- fold change (FC) [1]: 3.6
- IC50 [2]: > 100 µM
- IC50 (L929): > 100 µM

SMILES: COc1ccc(CCN2C(=O)C(c3ccc(OC)c(OC)c3)=C(c3ccc(OC)c(OC)c3)C2=O)cc1
- fold change (FC) [1]: 10.7
- IC50 [3]: 32.5 µM
- IC50 [2]: 18 µM
- IC50 (L929): 21.6 µM
- fractional inhibitory concentration index (FICI) [4]: 1.61
- fractional inhibitory concentration index (FICI) [5]: 1.61

SMILES: COc1ccc(C2=C(c3ccc(OC)c(OC)c3)C(=O)N(C/C=C/c3cc(OC)c(OC)c(OC)c3)C2=O)cc1OC
- fold change (FC) [1]: 6.2
- IC50 [3]: > 100 µM
- IC50 [2]: > 100 µM
- IC50 (L929): > 100 µM

SMILES: COc1ccc(CN2C(=O)C(c3ccc(OC)c(OC)c3)=C(c3ccc(OC)c(OC)c3)C2=O)cc1OC
- fold change (FC) [1]: 12.4
- IC50 [3]: > 100 µM
- IC50 [2]: > 100 µM
- IC50 (L929): > 100 µM
- fractional inhibitory concentration index (FICI) [4]: 2.21
- fractional inhibitory concentration index (FICI) [5]: 2.21

SMILES: COc1ccc(CN2C(=O)C(c3ccc(OC)c(OC)c3)=C(c3ccc(OC)c(OC)c3)C2=O)cc1
- fold change (FC) [1]: 9.3
- IC50 [3]: > 100 µM
- IC50 [2]: > 100 µM
- IC50 (L929): > 100 µM

SMILES: COc1ccc(C(=O)CN2C(=O)C(c3ccc(OC)c(OC)c3)=C(c3ccc(OC)c(OC)c3)C2=O)cc1OC
- fold change (FC) [1]: 8.2
- IC50 [3]: > 100 µM
- IC50 [2]: > 100 µM
- IC50 (L929): > 100 µM
- fractional inhibitory concentration index (FICI) [4]: 2.05
- fractional inhibitory concentration index (FICI) [5]: 2.05

SMILES: COc1ccc(C2=C(c3ccc(OC)c(OC)c3)C(=O)N(Cc3ccccc3)C2=O)cc1OC
- fold change (FC) [1]: 7.9

SMILES: COc1ccc(C2=C(c3ccc(OC)c(OC)c3)C(=O)N(CCCc3cc(OC)c(OC)c(OC)c3)C2=O)cc1OC
- fold change (FC) [1]: 4.7
- IC50 [3]: > 100 µM
- IC50 [2]: > 100 µM
- IC50 (L929): > 100 µM

SMILES: COc1ccc(C2=C(c3ccc(OC)c(OC)c3)C(=O)N(CCN3C(=O)C(c4ccc(OC)c(OC)c4)=C(c4ccc(OC)c(OC)c4)C3=O)C2=O)cc1OC
- fold change (FC) [1]: 1.4
- IC50 [2]: > 100 µM
- IC50 (L929): > 100 µM

SMILES: COc1ccc(C2=C(c3ccc(OC)c(OC)c3)C(=O)N(CCc3cc(OC)c(OC)c(OC)c3)C2=O)cc1OC
- fold change (FC) [1]: 4.5
- IC50 [3]: > 100 µM
- IC50 [2]: > 100 µM
- IC50 (L929): > 100 µM

SMILES: COc1ccc(C2=C(c3ccc(OC)c(OC)c3)C(=O)N(CCCN3C(=O)C(c4ccc(OC)c(OC)c4)=C(c4ccc(OC)c(OC)c4)C3=O)C2=O)cc1OC
- fold change (FC) [1]: 5.2
- IC50 [3]: > 100 µM
- IC50 [2]: > 100 µM
- IC50 (L929): > 100 µM

SMILES: COc1ccc(C2=C(c3ccc(OC)c(OC)c3)C(=S)N(CCc3cc(OC)c(OC)c(OC)c3)C2=O)cc1OC
- fold change (FC) [1]: 2.8

SMILES: COc1ccc(C2=C(c3ccc(OC)c(OC)c3)C(=O)N(CN3C(=O)C(c4ccc(OC)c(OC)c4)=C(c4ccc(OC)c(OC)c4)C3=O)C2=O)cc1OC
- fold change (FC) [1]: 8
- IC50 [3]: > 100 µM
- IC50 [2]: > 100 µM
- IC50 (L929): > 100 µM

SMILES: C/C=C/C[C@@H](C)C(=O)[C@H]1C(=O)N[C@@H](C(C)C)C(=O)N(C)CC(=O)N(C)[C@@H](CC(C)C)C(=O)N[C@@H](C(C)C)C(=O)N(C)[C@@H](CC(C)C)C(=O)N[C@@H](C)C(=O)N[C@H](C)C(=O)N(C)[C@@H](CC(C)C)C(=O)N(C)[C@@H](CC(C)C)C(=O)N(C)[C@@H](C(C)C)C(=O)N1C [VALSPODAR]
- fold change (FC) [1]: 101.8

SMILES: COc1ccc(C(=O)CN2C(=O)C(c3ccc(OC)c(OC)c3)=C(c3ccc(OC)c(OC)c3)C2=O)cc1
- fold change (FC) [1]: 9.9
- IC50 [3]: > 100 µM
- IC50 [2]: 90 µM
- IC50 (L929): > 100 µM
- fractional inhibitory concentration index (FICI) [4]: 0.42
- fold change (FC) [6]: 5.2
- fold change (FC) [7]: 9.3
- fractional inhibitory concentration index (FICI) [8]: 1.26
- fractional inhibitory concentration index (FICI) [9]: 0.89
- Activity (LCC-6): inactive
- fold change (FC) [10]: 2.1
- Activity [11]: Active
- Activity [12]: Not Active
- Ki [13]: 5.4 µM
- fractional inhibitory concentration index (FICI) [5]: 0.42

SMILES: COc1ccc(C2=C(c3ccc(OC)c(OC)c3)C(=O)N(CC(=O)c3ccccc3)C2=O)cc1OC
- fold change (FC) [1]: 3.9
- IC50 [2]: > 100 µM
- IC50 (L929): > 100 µM

SMILES: COc1ccc(CCN2C(=O)C(c3ccc(OC)c(OC)c3)=C(c3ccc(OC)c(OC)c3)C2=O)cc1OC
- fold change (FC) [1]: 6.9
- IC50 [3]: > 100 µM
- IC50 [2]: > 100 µM
- IC50 (L929): > 100 µM

SMILES: COc1ccc(C2=C(c3ccc(OC)c(OC)c3)C(=O)N(CCO)C2=O)cc1OC
- fold change (FC) [1]: 1.8
- IC50 [2]: 84 µM
- IC50 (L929): > 100 µM

SMILES: COc1ccc(C2=C(c3ccc(OC)c(OC)c3)C(=S)N(Cc3ccccc3)C2=O)cc1OC
- fold change (FC) [1]: 3.4
- IC50 [2]: > 100 µM
- IC50 (L929): > 100 µM

SMILES: COc1ccc(C2=C(c3ccc(OC)c(OC)c3)C(=O)N(Cc3cc(OC)c(OC)c(OC)c3)C2=O)cc1OC
- fold change (FC) [1]: 18.2
- IC50 [3]: > 100 µM
- IC50 [2]: > 100 µM
- IC50 (L929): > 100 µM
- fold change (FC) [6]: 9.5
- fold change (FC) [7]: 14.6
- Activity (LCC-6): inactive
- fold change (FC) [10]: 3
- Activity [11]: Active
- Activity [12]: Not Active
- Ki [13]: 5.5 µM

SMILES: COc1ccc(-c2cn(Cc3cc(OC)c(OC)c(OC)c3)c(OCc3cc(OC)c(OC)c(OC)c3)c2-c2ccc(OC)c(OC)c2)cc1OC
- fold change (FC) [1]: 1.6
- IC50 [3]: > 100 µM
- IC50 [2]: > 100 µM
- IC50 (L929): > 100 µM
